Like-named read-outs stand apart in the source and are kept apart here.
Columns and labels:
adult S. mansoni [1] = test: Viability of adult S. mansoni worms in vitro, microscopic viability score; type: cell-based, Schistosoma mansoni; conditions: for adult (%) 0.1 μM: Table 1, 0.1 μM; for adult (%) 0.1 μM / adult (%) 1 μM: effect on adult worms after 72 h; for adult (%) 1 μM: Table 1, 1 μM; for IC50: Table 1, adult worms after 72 h
Procedure, shortened: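 Adult worms were picked from the hepatic portal and mesenteric veins of mice infected 49 days earlier with 100 cercariae. They were washed in PBS pH 7.4 and held in RPMI 1640 with 5% heat-inactivated FCS and antibiotics at 37 °C, 5% CO2. Worms were exposed to test compound for 72 h, with medium plus 1% DMSO as control. Motility, viability and morphology were scored daily by microscopy at 80×. IC50 used a 3-fold dilution series starting at 1 μM and was computed from the scores.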

adult S. mansoni [2] = conditions: read-out: IC50 against adult S. mansoni; cited from earlier work
S. mansoni NTS = conditions: read-out: IC50 against NTS; cited from earlier work
S. mansoni [3] = test: In vivo study in mice harboring a chronic S. mansoni infection; conditions: single oral dose 10 mg/kg
Procedure, shortened: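 Female NMRI mice (3 weeks old, ca. 20–22 g) were infected subcutaneously with about 100 S. mansoni cercariae. At day 49 post-infection (adult infection), groups of four received a single oral 10 mg/kg dose of test compound; untreated mice served as controls. Mice were euthanised with CO2 21 days after treatment. Worms were picked, sexed and counted, and worm burden reduction was calculated.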

S. mansoni [4] = conditions: cited from earlier work
S. mansoni [5] = conditions: cited from earlier work; remark: listed apart in the source

## C[C@@H]1C[C@H](O)[C@]2(O)O[C@@H]3C[C@@]4(C)[C@@H](CC[C@@H]5[C@@H]4CC[C@]4(C)[C@@H](C6=CC(=O)OC6)CC[C@]54O)C[C@H]3O[C@@H]2O1 [5f, Gomphoside]
Adult S. mansoni [1]
  adult (%) 0.1 μM: 24.4%
  adult (%) 1 μM: 94%
  IC50: 196 nM

## O=C(C1CCCCC1)N1CC(=O)N2CCc3ccccc3C2C1 (centres unmarked) [praziquantel]
Adult S. mansoni [2]
  IC50: 100 nM
S. mansoni NTS
  IC50: 2200 nM

## C[C@@H]1C[C@@]2(N=CCS2)[C@]2(O)O[C@@H]3C[C@@]4(C=O)[C@@H](CC[C@@H]5[C@@H]4CC[C@]4(C)[C@@H](C6=CC(=O)OC6)CC[C@]54O)C[C@H]3O[C@@H]2O1 [5z, Uscharin]
Adult S. mansoni [1]; Schistosoma mansoni, 72 h
  IC50: 76 nM
Adult S. mansoni [1]
  adult (%) 0.1 μM: 51%
  adult (%) 1 μM: 100%
S. mansoni [3]
  mean number of worms, MV: 27.7 ± 6.5
  mean number of worms, females: 13.0 ± 4.6
  mean number of worms, liver, alive: 0.7 ± 1.1
  mean number of worms, liver, dead: 0 ± 0
  mean number of worms, males: 15.3 ± 3.2
  mean number of worms, total: 28.3 ± 7.5
S. mansoni [3]; chronic infection
  total WBR (worm burden reduction): 0%

## C[C@@H]1C[C@@]2(NCCS2)[C@]2(O)O[C@@H]3C[C@@]4(C=O)[C@@H](CC[C@@H]5[C@@H]4CC[C@]4(C)[C@@H](C6=CC(=O)OC6)CC[C@]54O)C[C@H]3O[C@@H]2O1 [5aa, Voruscharin]
Adult S. mansoni [1]
  adult (%) 0.1 μM: 31.3%
  adult (%) 1 μM: 98%
  IC50: 137 nM

## C[C@@H]1C[C@H](O)[C@]2(O)O[C@@H]3C[C@@]4(C=O)[C@@H](CC[C@@H]5[C@@H]4CC[C@]4(C)[C@@H](C6=CC(=O)OC6)CC[C@]54O)C[C@H]3O[C@@H]2O1 [5a, Calotropin]
Adult S. mansoni [1]; Schistosoma mansoni, 72 h
  IC50: 371 nM
Adult S. mansoni [1]
  adult (%) 0.1 μM: 22.9%
  adult (%) 1 μM: 97%

## CC(=O)S[C@@H]1CC2=CC(=O)CC[C@]2(C)[C@H]2CC[C@@]3(C)[C@@H](CC[C@@]34CCC(=O)O4)[C@H]12 [spironolactone]
S. mansoni [4]
  in vitro activity against S. mansoni: 7.2 µM
S. mansoni [5]
  in vivo activity: moderate
